# A selection: hits, their analogues and other compounds. The true share with any hit is near 3.9%.
# NF-kB neuron act: activators of NF-kB expression in neurons, primary screen, cell-based, HTS; AID 1239, 2008; fold change at 12.5 µM; human neuronal cells, NF-kB reporter expression; active compounds read high; 190,000 compounds, 1.6% hits; in the data active = fold change above about 3.3
# FLuc act counter: FLuc activators, initial screening, artefact control for FLuc-dependent activation tests, biochemical, ATPlite luminescence | 200,000 tested, under 10 active | Luciferin 4-monooxygenase (Photinus pyralis), P08659 | activation factor at 10 µM | ATPlite luciferase biochemical, 10 min; 0 = ATP-free wells, 1 = DMSO control;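 active = luciferase activation factor, scaled between plate controls, of at least 2 with compound at 10 µM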
#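 assay system = Luciferase/luciferin detection reagent, cell-free biochemical luciferase assay | also added = ATP substrate | times = 10 min post-reagent at room temperature | measured by = luminescence from luciferase reaction | measure = luciferase activation, seen as luminescence increase over controls | benchmarks = low control with PBS replacing ATP, high control enzyme plus ATP without compound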
# FLuc inh counter: firefly luciferase enzyme inhibitors, primary screen, artefact control for luciferase-based inhibitor screens, biochemical, luminescence, ATPLite | Luciferin 4-monooxygenase (Photinus pyralis), P08659 | 10 min | inhibition, % at 10 µM | 200,000 compounds, 1.5% hits;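 active = inhibition above about 50% when tested at 10 µM, limit read from the data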
# Rad51 HR inh: human RAD51 strand exchange inhibitors, primary screen, biochemical, fluorescence | DNA repair protein RAD51 homolog 1 (Homo sapiens), Q06609 | inhibition, % at 10 µM | AID 1385, 2008 | hRad51 DNA strand exchange, fluorescence dequenching | 200,000 compounds, 0.085% hits;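 active = inhibition above 40% at the single screening dose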
# Target sequence (Q06609 whole entry, looked up): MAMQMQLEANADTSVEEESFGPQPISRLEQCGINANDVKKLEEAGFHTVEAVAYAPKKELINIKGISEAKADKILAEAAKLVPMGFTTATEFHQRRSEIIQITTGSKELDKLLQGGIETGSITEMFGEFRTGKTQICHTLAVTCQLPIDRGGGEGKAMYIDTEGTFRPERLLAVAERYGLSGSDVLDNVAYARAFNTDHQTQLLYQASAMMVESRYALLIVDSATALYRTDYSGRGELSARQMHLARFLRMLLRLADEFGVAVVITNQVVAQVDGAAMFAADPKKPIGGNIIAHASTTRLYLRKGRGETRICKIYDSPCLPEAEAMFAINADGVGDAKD
#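 Test system – preformed human Rad51 ssDNA filaments · Reagent – Donor/quencher-labelled 47-bp dsDNA substrate · Incubation – 37 °C 15-min filament assembly, 30-min compound preincubation, 15-min exchange · Signal – FRET fluorescence dequenching, excitation 485 nm, emission 520 nm · Read-out – percent inhibition from fluorescence, normalised to plate control and blank means · Benchmarks – plate control and blank wells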
# APP 5'UTR act: activators of APP 5'UTR luciferase reporter, primary screen, SH-SY5Y cells; SH-SY5Y APP 5'UTR luciferase reporter, luminescence; zero percent = DMSO vehicle wells; activation, % at 2 µM; 190,000 compounds, 1% hits; AID 1276, 2008;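 active = activation above a set limit, based on mean plus 3 SD of controls, cut at about 140% in these data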
# STAT1 act: STAT1 signaling activators, primary screen, cell-based, HTS, luciferase reporter; AID 932, 2007; NIH 3T3 STAT1-luciferase reporter, IFN-gamma, luminescence; 100% = IFN-gamma alone, no compound; activation (% of control), % at 5.5 µM; 200,000 compounds, 2.6% hits;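 active = activation above the screen-wide mean activation plus 3 SD, cut at about 130% in these data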
# Hits are given with their value; . = inactive; / = not tested or not shown.
SMILES,NF-kB neuron act,FLuc act counter,FLuc inh counter,Rad51 HR inh,APP 5'UTR act,STAT1 act
C/C(=N/NC(=O)c1cc(C(C)C)[nH]n1)c1cccs1,3.4,.,70,.,.,.
CC(C)Cc1ccc(/C=C/C(=O)N2CCOCC2)cc1,3.79,.,.,/,.,145.5
CCn1c(S(=O)(=O)O)nc2ccccc21,/,/,/,.,/,/
COc1ccc(Cc2nnc(-c3ccccc3)o2)cc1,.,.,.,.,.,.
Cc1cc(C)cc(-n2cc(C(=O)O)c(=O)cc2C)c1,.,.,.,.,.,.
Clc1ccc(-c2cn3nc4c(nc3n2)CCCC4)cc1,.,.,59,.,191,.
N/C(=N\OC(=O)/C=C/c1ccccc1)c1ccccn1,.,.,82,.,160,.
O=C(CSc1nc(Nc2ccccc2)nc(N2CCOCC2)n1)Nc1ccccc1Cl,6.7,.,.,.,.,.
Cc1ccc(-c2nc3cc(NS(=O)(=O)c4ccc(C)cc4)ccc3o2)cc1,.,.,.,.,.,.
O=C(Nc1cccc(NC(=O)C2C3CC4OC(=O)C2C4C3)c1)c1ccccc1 (centres undefined),.,.,.,.,.,.
COC(=O)CCC(=O)NC(=S)Nc1ccc(S(=O)(=O)N2CCCC2)cc1,.,.,.,.,.,.
CCc1cc2c(=O)n(-c3ccc(Br)cc3)cnc2s1,.,.,.,.,.,136.8
O=C(Nc1ccccc1)OCCCc1ccccc1,.,.,.,.,.,139.8
O=C(CN1CCN(Cc2ccccc2Cl)C1=O)NCc1ccccn1,/,/,/,.,/,/
Clc1ccc(COn2c(-c3ccc(Cl)cc3)nc3ccccc32)cc1,.,.,.,.,/,.
S=C(N/N=C/c1ccc(Cl)cc1)N1CCOCC1,.,.,.,.,.,132
Clc1ccc2oc(-c3ccccc3)nc2c1,.,.,.,.,.,.
Nc1ccccc1Nc1cccc(C(F)(F)F)c1,.,.,.,.,.,129
Cc1nc2ccccn2c1C(=O)/C=C/c1cccc([N+](=O)[O-])c1,.,.,.,.,.,.
O=C(CN1CCOCC1)N/N=C/c1ccc(-c2cccc(Cl)c2Cl)o1,/,/,/,.,/,/
COCCNC(=O)c1ccc(-c2csc(C)n2)cc1,.,.,.,.,.,.
CCN1C(=O)/C(=C\c2ccc(-c3ccc([N+](=O)[O-])cc3OC)o2)SC1=Nc1cccc(C(=O)O)c1,.,.,.,.,.,.
COc1ccc(/C=N/NC(=O)c2cc(C)n(-c3ccccc3)c2C)cc1OC,.,.,.,.,.,.
Cc1cc(C)c2ccc(=O)n(CC(=O)N/N=C/c3ccccc3Cl)c2n1,/,/,/,.,/,/
Cn1c(=O)c2c(O)c([N+](=O)[O-])c(=O)n(C)c2n(C)c1=O,/,/,/,.,/,/
SMILES,NF-kB neuron act,FLuc act counter,FLuc inh counter,Rad51 HR inh,APP 5'UTR act,STAT1 act
CNC(=S)NCC(O)c1ccc([N+](=O)[O-])cc1 (centres undefined),.,.,.,.,.,.
CC(Oc1ccc(Cl)cc1Cl)C(=O)NNC(=O)C(=O)N1CCCCC1 (centres undefined),.,.,.,.,.,.
O=C(N/N=C/c1ccc2c(c1)OCO2)c1ccc2c(c1)OCCO2,.,.,80.5,/,.,.
CCCCCCCCNC1=CC(=O)CC(C)(C)C1,/,/,/,.,/,/
Fc1ccccc1N=C1NN=C(c2ccccc2)CS1,4.6,.,.,.,158,143
Cc1ccc(-c2cn3nc(C)c(C)nc3n2)cc1,4.7,.,75,/,.,.
CNc1cnn(-c2ccc(C)cc2)c(=O)c1Sc1ccc(C)cc1,.,.,.,.,.,.
COc1ccc(-c2nn(-c3ccccc3)cc2/C=C/C(=O)N2CCN(c3ccccn3)CC2)cc1,.,.,.,.,.,.
COc1ccc(CCn2c(=S)[nH]c3ccc(N4CCOCC4)cc3c2=O)cc1OC,.,.,.,.,.,.

# Screens from PubChem BioAssay.
